Experimental data as given in ChEMBL document CHEMBL3779892, “Increasing the binding affinity of VEGFR-2 inhibitors by extending their hydrophobic interaction with the active site: Design, synthesis and biological evaluation of 1-substituted-4-(4-methoxybenzyl)phthalazine derivatives” (Eur J Med Chem, 2016).

How the values were obtained:
Format in all cases: functional
[1] = Growth inhibition of human HCT15 cells at 10 uM after 48 hrs by sulforhodamine B assay; details: HCT-15, 48 h, read-out: GI
Method in brief: (§1)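 Run at NCI on the 60-line panel. Cells grown in RPMI 1640 with 5% FBS and 2 mM L-glutamine, plated at 5000–40,000 cells/well by doubling time, and held 24 h at 37 °C before dosing. Drug (DMSO stock) given at a single final 10 µM in triplicate wells for 48 h. Adherent cells fixed with cold TCA (10% final), suspension cells with 16% TCA. SRB stain read at 515 nm. Percent growth from Tz, C and Ti.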

[2] = Growth inhibition of human OVCAR4 cells at 10 uM after 48 hrs by sulforhodamine B assay; details: OVCAR-4, 48 h, read-out: GI; method in brief: as §1
[3] = Growth inhibition of human SNB19 cells at 10 uM after 48 hrs by sulforhodamine B assay; details: SNB-19, 48 h, read-out: GI; method in brief: as §1
[4] = Growth inhibition of human OVCAR8 cells at 10 uM after 48 hrs by sulforhodamine B assay; details: OVCAR-8, 48 h, read-out: GI; method in brief: as §1
HT-29 = assay: Growth inhibition of human HT-29 cells at 10 uM after 48 hrs by sulforhodamine B assay; details: HT-29, 48 h, read-out: GI; method in brief: as §1
CCRF-CEM = assay: Growth inhibition of human CCRF-CEM cells at 10 uM after 48 hrs by sulforhodamine B assay; details: read-out: GI; method in brief: as §1
[5] = Growth inhibition of human RPMI8226 cells at 10 uM after 48 hrs by sulforhodamine B assay; details: RPMI-8226, 48 h, read-out: GI; method in brief: as §1
[6] = Growth inhibition of human OVCAR5 cells at 10 uM after 48 hrs by sulforhodamine B assay; details: OVCAR-5, 48 h, read-out: GI; method in brief: as §1
[7] = Growth inhibition of human SF295 cells at 10 uM after 48 hrs by sulforhodamine B assay; details: SF-295, 48 h, read-out: GI; method in brief: as §1
[8] = Growth inhibition of human HOP92 cells at 10 uM after 48 hrs by sulforhodamine B assay; details: HOP-92, 48 h, read-out: GI; method in brief: as §1
[9] = Growth inhibition of human LOXIMVI cells at 10 uM after 48 hrs by sulforhodamine B assay; details: LOX IMVI, read-out: GI; method in brief: as §1
[10] = Growth inhibition of human COLO205 cells at 10 uM after 48 hrs by sulforhodamine B assay; details: COLO 205, 48 h, read-out: GI; method in brief: as §1
SK-MEL-28 = assay: Growth inhibition of human SK-MEL-28 cells at 10 uM after 48 hrs by sulforhodamine B assay; details: SK-MEL-28, 48 h, read-out: GI; method in brief: as §1
SN12C = assay: Growth inhibition of human SN12C cells at 10 uM after 48 hrs by sulforhodamine B assay; details: read-out: GI; method in brief: as §1
K562 = assay: Growth inhibition of human K562 cells at 10 uM after 48 hrs by sulforhodamine B assay; details: K562, 48 h, read-out: GI; method in brief: as §1
MCF7 = assay: Growth inhibition of human MCF7 cells at 10 uM after 48 hrs by sulforhodamine B assay; details: MCF7, 48 h, read-out: GI; method in brief: as §1
SK-MEL-5 = assay: Growth inhibition of human SK-MEL-5 cells at 10 uM after 48 hrs by sulforhodamine B assay; details: SK-MEL-5, 48 h, read-out: GI; method in brief: as §1
[11] = Growth inhibition of human SW620 cells at 10 uM after 48 hrs by sulforhodamine B assay; details: SW-620, 48 h, read-out: GI
Method in brief: (§2)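 NCI-60 panel, adherent cells grown in RPMI 1640 with 5% FBS and 2 mM L-glutamine, plated at 5000–40,000 cells/well and preincubated 24 h at 37 °C, 5% CO2. 10 µM final compound from DMSO stock, triplicate wells, 48 h. Fixed with cold TCA (10% final, 60 min, 4 °C) and stained with 0.4% SRB. Absorbance read at 515 nm; growth calculated against time-zero and control wells.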

[12] = Growth inhibition of human BT549 cells at 10 uM after 48 hrs by sulforhodamine B assay; details: BT-549, 48 h, read-out: GI; method in brief: as §1
SR = assay: Growth inhibition of human SR cells at 10 uM after 48 hrs by sulforhodamine B assay; details: read-out: GI
Method in brief: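 NCI-60 screen. Cells were grown in RPMI 1640 with 5% FBS and 2 mM L-glutamine, plated at 5000–40,000 cells/well and held 24 h at 37 °C, 5% CO2. Single 10 µM final dose from DMSO stock, triplicate wells, 48 h. Settled cells were fixed with 80% TCA (16% final) and stained with 0.4% SRB. Dye was solubilized in 10 mM Tris and read at 515 nm. Growth was calculated against time-zero and untreated wells.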

ACHN = assay: Growth inhibition of human ACHN cells at 10 uM after 48 hrs by sulforhodamine B assay; details: read-out: GI; method in brief: as §1
[13] = Growth inhibition of human UO31 cells at 10 uM after 48 hrs by sulforhodamine B assay; details: UO-31, 48 h, read-out: GI; method in brief: as §2
MDA-MB-468 = assay: Growth inhibition of human MDA-MB-468 cells at 10 uM after 48 hrs by sulforhodamine B assay; details: MDA-MB-468, 48 h, read-out: GI; method in brief: as §1
[14] = Growth inhibition of human SKOV3 cells at 10 uM after 48 hrs by sulforhodamine B assay; details: SK-OV-3, 48 h, read-out: GI; method in brief: as §1
[15] = Growth inhibition of human HCT116 cells at 10 uM after 48 hrs by sulforhodamine B assay; details: HCT-116, 48 h, read-out: GI; method in brief: as §1
[16] = Growth inhibition of human RXF393 cells at 10 uM after 48 hrs by sulforhodamine B assay; details: RXF 393, 48 h, read-out: GI; method in brief: as §1
[17] = Growth inhibition of human PC3 cells at 10 uM after 48 hrs by sulforhodamine B assay; details: PC-3, 48 h, read-out: GI; method in brief: as §1
M14 = assay: Growth inhibition of human M14 cells at 10 uM after 48 hrs by sulforhodamine B assay; details: M14, 48 h, read-out: GI; method in brief: as §1
[18] = Growth inhibition of human HCC2998 cells at 10 uM after 48 hrs by sulforhodamine B assay; details: HCC 2998, 48 h, read-out: GI; method in brief: as §1
NCI-H460 = assay: Growth inhibition of human NCI-H460 cells at 10 uM after 48 hrs by sulforhodamine B assay; details: NCI-H460, 48 h, read-out: GI; method in brief: as §1
[19] = Growth inhibition of human SF268 cells at 10 uM after 48 hrs by sulforhodamine B assay; details: SF-268, 48 h, read-out: GI; method in brief: as §1
A549 = assay: Growth inhibition of human A549 cells at 10 uM after 48 hrs by sulforhodamine B assay; details: A549, 48 h, read-out: GI; method in brief: as §1
KM12 = assay: Growth inhibition of human KM12 cells at 10 uM after 48 hrs by sulforhodamine B assay; details: KM12, 48 h, read-out: GI; method in brief: as §1
Malme-3M = assay: Growth inhibition of human MALME-3M cells at 10 uM after 48 hrs by sulforhodamine B assay; details: read-out: GI; method in brief: as §1

## COc1ccc(Cc2nnc(Nc3ccc(NC(=O)Nc4ccc(Cl)cc4)cc3)c3ccccc23)cc1
[1]
  inhibition of growth at 10 µM: 41%
[2]
  inhibition of growth at 10 µM: < 30%
[3]
  inhibition of growth at 10 µM: 39%
[4]
  inhibition of growth at 10 µM: < 30%
HT-29
  inhibition of growth at 10 µM: 34%
CCRF-CEM
  inhibition of growth at 10 µM: 42%
[5]
  inhibition of growth at 10 µM: 75%
[6]
  inhibition of growth at 10 µM: < 30%
[7]
  inhibition of growth at 10 µM: 52%
[8]
  inhibition of growth at 10 µM: < 30%
[9]
  inhibition of growth at 10 µM: < 30%
[10]
  inhibition of growth at 10 µM: < 30%
SK-MEL-28
  inhibition of growth at 10 µM: < 30%
SN12C
  inhibition of growth at 10 µM: < 30%
K562
  inhibition of growth at 10 µM: < 30%
MCF7
  inhibition of growth at 10 µM: 33%
SK-MEL-5
  inhibition of growth at 10 µM: < 30%
[11]
  inhibition of growth at 10 µM: < 30%
[12]
  inhibition of growth at 10 µM: 37%
SR
  inhibition of growth at 10 µM: 40%
ACHN
  inhibition of growth at 10 µM: 46%
[13]
  inhibition of growth at 10 µM: < 30%
MDA-MB-468
  inhibition of growth at 10 µM: < 30%
[14]
  inhibition of growth at 10 µM: < 30%
[15]
  inhibition of growth at 10 µM: 42%
[16]
  inhibition of growth at 10 µM: 79%
[17]
  inhibition of growth at 10 µM: 31%
M14
  inhibition of growth at 10 µM: 30%
[18]
  inhibition of growth at 10 µM: < 30%
NCI-H460
  inhibition of growth at 10 µM: 110%
[19]
  inhibition of growth at 10 µM: < 30%
A549
  inhibition of growth at 10 µM: 33%
KM12
  inhibition of growth at 10 µM: 39%
Malme-3M
  inhibition of growth at 10 µM: < 30%

## COc1ccc(Cc2nnc(Nc3ccc(NC(=O)Nc4ccc(C#N)cc4)cc3)c3ccccc23)cc1
[1]
  inhibition of growth at 10 µM: 36%
[2]
  inhibition of growth at 10 µM: < 30%
[3]
  inhibition of growth at 10 µM: 43%
[4]
  inhibition of growth at 10 µM: < 30%
HT-29
  inhibition of growth at 10 µM: 45%
CCRF-CEM
  inhibition of growth at 10 µM: 47%
[5]
  inhibition of growth at 10 µM: 95%
[6]
  inhibition of growth at 10 µM: < 30%
[7]
  inhibition of growth at 10 µM: 86%
[8]
  inhibition of growth at 10 µM: < 30%
[9]
  inhibition of growth at 10 µM: 46%
[10]
  inhibition of growth at 10 µM: < 30%
SK-MEL-28
  inhibition of growth at 10 µM: 45%
SN12C
  inhibition of growth at 10 µM: < 30%
K562
  inhibition of growth at 10 µM: 50%
MCF7
  inhibition of growth at 10 µM: 45%
SK-MEL-5
  inhibition of growth at 10 µM: < 33%
[11]
  inhibition of growth at 10 µM: < 30%
[12]
  inhibition of growth at 10 µM: 51%
SR
  inhibition of growth at 10 µM: 43%
ACHN
  inhibition of growth at 10 µM: 48%
[13]
  inhibition of growth at 10 µM: 44%
MDA-MB-468
  inhibition of growth at 10 µM: < 30%
[14]
  inhibition of growth at 10 µM: 37%
[15]
  inhibition of growth at 10 µM: 44%
[16]
  inhibition of growth at 10 µM: 110%
[17]
  inhibition of growth at 10 µM: 41%
M14
  inhibition of growth at 10 µM: 35%
[18]
  inhibition of growth at 10 µM: < 30%
NCI-H460
  inhibition of growth at 10 µM: 40%
[19]
  inhibition of growth at 10 µM: < 30%
A549
  inhibition of growth at 10 µM: 36%
KM12
  inhibition of growth at 10 µM: 37%
Malme-3M
  inhibition of growth at 10 µM: 42%
